Only some compounds are listed: those with a hit (about 2.6% of all), similar ones and a draw of the others.
PG9 Ab binder = PG9 antibody binding by small molecule | inhibition, % at 6.7 µM | TR-FRET gp120-PG9 antibody binding | AID 624416 | 360,000 compounds, 0.43% hits; in the data active means inhibition above about 8.5%
NR2E3 ag-1 = human photoreceptor-specific nuclear receptor agonism; Q9Y5X4; 360,000 compounds, 0.35% hits; CHO-S Gal4-NCOR/VP16-NR2E3 two-hybrid, luciferase; inhibition of corepressor binding, % at 3.98 µM;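 active means inhibition above the mean of all tested compounds plus 3 SD, cut at about 70% in these data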;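 further: 0% = DMSO with NR2E3 transfected cells and 100% = cells lacking NR2E3 construct; higher means lower luciferase signal from less NR2E3 corepressor binding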
NR1D1 modulator = modulates human Rev-erb alpha binding to DNA | AID 1259318 | P20393 | 370,000 compounds, 0.79% hits | activity, % at 10 µM | Rev-erbα–FITC-DNA binding, fluorescence polarization, 90 min;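 active means activity above about 14%, limit read from the data; passing the limit was not always enough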;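 further: 0% = DMSO wells with 35 nM protein and 100% = DMSO wells with 750 nM protein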
Target sequence (P20393 whole entry, looked up): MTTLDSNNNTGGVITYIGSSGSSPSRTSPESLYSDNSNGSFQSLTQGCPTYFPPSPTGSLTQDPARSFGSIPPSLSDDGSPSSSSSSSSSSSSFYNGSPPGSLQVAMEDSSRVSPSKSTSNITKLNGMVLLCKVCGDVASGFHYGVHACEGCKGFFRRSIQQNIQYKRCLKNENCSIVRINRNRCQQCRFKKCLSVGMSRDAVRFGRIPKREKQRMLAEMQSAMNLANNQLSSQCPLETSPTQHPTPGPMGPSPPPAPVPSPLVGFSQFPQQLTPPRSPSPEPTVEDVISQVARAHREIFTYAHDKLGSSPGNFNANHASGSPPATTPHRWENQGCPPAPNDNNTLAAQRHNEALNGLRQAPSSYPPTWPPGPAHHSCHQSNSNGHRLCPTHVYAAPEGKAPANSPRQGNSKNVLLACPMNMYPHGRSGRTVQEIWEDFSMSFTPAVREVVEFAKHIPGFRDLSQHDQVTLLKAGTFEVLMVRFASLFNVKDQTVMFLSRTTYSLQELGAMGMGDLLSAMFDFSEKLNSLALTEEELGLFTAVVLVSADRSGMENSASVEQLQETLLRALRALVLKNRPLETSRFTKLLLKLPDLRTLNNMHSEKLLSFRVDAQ
NR2E3 ag-2 = activates human photoreceptor nuclear receptor NR2E3. Q9Y5X4. GST-NR2E3/biotin-RetCOR TR-FRET, 1536-well. inhibition of corepressor binding, % at 4.78 µM. 320,000 compounds, 0.12% hits. AID 2300;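 active means percent inhibition above the cutoff of mean plus 3 SD of all tested compounds, set per screening campaign, cut at about 20% in these data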;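 further: 0% = DMSO wells and 100% = biotin wells as full block of FRET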
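Format: 1536-well format; test system: GST-NR2E3 and biotin-RetCOR proteins; read-out basis: percent inhibition of TR-FRET ratio; timing: 5 h incubation at 4 °C; detection: time-resolved FRET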
rCAG RNA binder = r(CAG) repeat RNA binding. inhibition, % at 3 µM. TO-PRO-1 dye displacement fluorescence. 370,000 compounds, 1.3% hits;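 active means inhibition above the plate cutoff, the mean of all test compounds on that plate plus 3 SD, cut at about 35% in these data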;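 further: 0% = DMSO alone and 100% = 100 µM mitoxantrone as full dye displacement; higher means more dye released from RNA so lower well fluorescence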
rCAG bind conf = r(CAG) RNA repeat binding, confirmation. TO-PRO-1 dye displacement fluorescence. inhibition, % at 3 µM. shares compounds with rCAG RNA binder. AID 652065. 4,300 compounds, 70% hits;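 active means inhibition above a per-plate cutoff, the mean inhibition of sample wells plus 3 SD, cut at about 35% in these data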;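 further: loss of TO-PRO-1 fluorescence as compound displaces dye from 1x1 AA loop RNA; 0% = DMSO only wells and 100% = 100 µM mitoxantrone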
dCAG dye counter = DNA CAG dye complex inhibition counter-screen | inhibition, % at 3 µM | 4,300 compounds, 94% hits | shares compounds with rCAG RNA binder | d(CAG) DNA oligo TO-PRO-1 dye displacement, fluorescence;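 active means inhibition above its plate's cutoff, the mean test-well inhibition plus 3 SD, cut at about 4.8% in these data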;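 further: 0% = DNA dye mix with DMSO and 100% = 100 µM mitoxantrone; hits displace the dye from DNA and so lower well fluorescence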
Starred values were filed as active, the others as inactive; . = no result given.

SMILES | PG9 Ab binder | NR2E3 ag-1 | NR1D1 modulator | NR2E3 ag-2 | rCAG RNA binder | rCAG bind conf | dCAG dye counter
O=C(Nn1c(O)c(C=C2N=c3ccccc3=N2)sc1=S)c1ccccc1 | -2 | 18 | 7 | 5 | 51* | 23 | 9.6*
CCCCNc1cccc2c1S(=O)(=O)N[C@H](CC(C)C)CO2 | 1 | . | -7 | . | -1 | . | .
O=C(COC(=O)CCN1C(=O)/C(=C\C=C\c2ccccc2)SC1=S)Nc1cc(F)ccc1F | -2 | -13 | 0 | 4 | 38* | 28 | 14*
O=C1C(=O)N(CCN2CCOCC2)C(c2ccccn2)/C1=C(/O)c1ccccc1 (stereo not given) | 0 | -26 | 2 | 0 | 2 | . | .
COc1cccc([C@@H]2CC=C(C(=O)O)[C@H](c3cccc(Cl)c3)N2S(=O)(=O)c2ccc(C)cc2)c1 | -2 | -20 | -4 | 5 | 62* | 63* | 26*
CC(OC(=O)c1ccc(NS(=O)(=O)c2ccc3[nH]c(=O)[nH]c3c2)cc1)C(=O)Nc1ccc(Cl)cc1 (stereo not given) | 2 | -2 | 4 | -1 | 43* | 28 | 13*
CCOc1ccc(C=NNc2ccc(S(=O)(=O)Nc3ccccc3C(=O)O)cc2[N+](=O)[O-])cc1 | . | 7 | 6 | . | . | . | .
CCOc1cccc(C=NNc2ccc(S(=O)(=O)Nc3ccccc3C(=O)O)cc2[N+](=O)[O-])c1O | -1 | -25 | -1 | . | 76* | 86* | 54*
CCOC(=O)c1[nH]c2ccc(OC)cc2c1NC(=O)/C=C/c1ccc2c(c1)OCO2 | -3 | -15 | -2 | -4 | 3 | . | .
Cc1cc(/C=C2\SC(=S)NC2=O)c(C)n1C | -8 | -17 | -21 | 3 | 51* | 22 | 7.9*
O=C(CCN1C(=O)S/C(=C\c2ccc(F)cc2)C1=O)Nc1ccc(C(=O)O)c(O)c1 | 0 | -9 | -2 | 0 | 68* | 43* | 11*
COC(=O)c1ccc(N)c2c(N)ccc(C(=O)OC)c12 | -13 | . | -7 | . | 6 | . | .
O=C(Cc1cccc(NC(=O)C2CCCN(C(=O)C3CC3)C2)c1)Nc1ccc(C(=O)N2CCOCC2)cc1 (stereo not given) | 1 | -28 | 3 | . | 4 | . | .
COc1ccc([C@H]2CC(=O)C=C(c3cc(Cl)ccc3C)C2)cc1 | 0 | -14 | -3 | 3 | -3 | . | .
Nc1[nH]c(C(=O)c2ccccc2)c(-c2ccccc2C(F)(F)F)c1C(=O)NCCc1cccs1 | 0 | -9 | 0 | . | 2 | . | .
NS(=O)(=O)c1ccc(Nc2nc(-c3ccc4ccccc4c3)cs2)cc1 | 1 | -13 | -3 | 6 | 52* | 36* | 20*
Cc1[nH]n(-c2ccccc2)c(=O)c1C(c1cccc([N+](=O)[O-])c1O)c1c(C)[nH]n(-c2ccccc2)c1=O | -4 | -15 | -4 | 10 | 79* | 46* | 13*
Cc1cc(/C=C2\SC(=S)NC2=O)c(C)n1-c1ccccc1 | -2 | -125 | -4 | 2 | 48* | 36* | 16*
CC1(C)CC(=O)C(C2C3=C(CC(C)(C)CC3=O)OC3=C2C(=O)CC(C)(C)C3)=C(O)C1 | 2 | -53 | 1 | -2 | 44* | 2 | 1
CC1CN(C(=O)CCC(=O)N2CCCCC2)c2ccccc2O1 (stereo not given) | 1 | -26 | 9 | 1 | -2 | . | .
COC(=O)C1=C(C)N(Cc2cccc(C(F)(F)F)c2)C(=NCc2ccc(C(F)(F)F)cc2)NC1c1cccc(C(F)(F)F)c1 (stereo not given) | 0 | . | -2 | . | 0 | . | .
Cc1ccc(O)c(-c2cc(C(=O)Nc3ccc(S(=O)(=O)Nc4nc(C)cc(C)n4)cc3)[nH]n2)c1 | 1 | -1 | -5 | 1 | 55* | 40* | 12*
CCc1sc(C(C2C(=O)CC(C)(C)CC2=O)C2C(=O)CC(C)(C)CC2=O)cc1[N+](=O)[O-] | 0 | -11 | -2 | 2 | 37* | 23 | 6.4*
O=C(O)c1cc(S(=O)(=O)N2CCCCCC2)ccc1Cl | -2 | -1 | -1 | -2 | 4 | . | .
C=C(C)C(O)CC/C(C)=C/Cc1c(O)ccc(C(=O)/C=C/c2ccc(O)cc2)c1O (stereo not given) | 0 | -7 | 1 | . | 27 | . | .
CCCCn1c(=O)[nH]c2nc3cc(N)ccc3nc2c1=O | -11 | -28 | 14 | -4 | -258 | . | .

High-throughput results (PubChem)
